Test results as given in ChEMBL document CHEMBL1177701, “Synthesis, biological evaluation, and structure-activity relationships of dithiolethiones as inducers of cytoprotective phase 2 enzymes” (J Med Chem, 2010).
Each block holds one molecule with its values, some of them ahead of it. The source made the active and inactive calls. The rule behind the calls is not given here.

Assays:
[1] = Dissociation constant, pKa of the compound; format: physicochemical
Rattus norvegicus [2] = assay: Ex vivo induction of NQO1 in Sprague-Dawley rat bladder at 7.5 umol/kg/day, po for 10 days measured on day 11 relative to control; format: functional
In short: (§1)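 Female Sprague-Dawley rats, 6 per group, gavaged with compound at 7.5 µmol/kg/day or soya oil for 10 days and killed on day 11. Bladder homogenized in ice-cold 0.2% Triton X-100 and cleared by centrifugation. NQO1 activity measured by the Ernster method, GST by the Habig method. Reported as treated/control mean ± SEM, ANOVA with Student-Newman-Keuls test.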

Rattus norvegicus [3] = assay: Ex vivo induction of GST in Sprague-Dawley rat bladder at 7.5 umol/kg/day, po for 10 days measured on day 11 relative to control; format: functional; in short: as §1
Rattus norvegicus [4] = assay: Ex vivo induction GCL protein expression in Sprague-Dawley rat bladder at 7.5 umol/kg/day, po for 10 days measured on day 11 by Western blot analysis; format: functional, organism-based
In short: (§2)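 Female Sprague-Dawley rats, 3 per group, gavaged once daily with compound at 7.5 µmol/kg or soya oil vehicle for 10 days. Killed on day 11. Bladder homogenized in 10 mM Tris-HCl pH 7.4, 0.25 M sucrose, 1 mM PMSF, 1 µg/ml leupeptin. 25-40 µg protein run by SDS-PAGE, then Western blot, with GAPDH as loading control.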

Rattus norvegicus [5] = assay: Ex vivo induction GST-alpha protein expression in Sprague-Dawley rat bladder at 7.5 umol/kg/day, po for 10 days measured on day 11 by Western blot analysis; format: functional, organism-based; in short: as §2
Rattus norvegicus [6] = assay: Ex vivo induction GST-mu protein expression in Sprague-Dawley rat bladder at 7.5 umol/kg/day, po for 10 days measured on day 11 by Western blot analysis; format: functional, organism-based; in short: as §2
Rattus norvegicus [7] = assay: Ex vivo induction GST-pi protein expression in Sprague-Dawley rat bladder at 7.5 umol/kg/day, po for 10 days measured on day 11 by Western blot analysis; format: functional, organism-based; in short: as §2
NBT2 [8] = assay: Induction of NQO1 protein expression in rat NBT2 cells after 24 hrs by Western blot analysis; format: functional, cell-based
In short: (§3)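 NBT-II rat bladder carcinoma cells grown in MEM with 10% FBS. Plated overnight, then exposed to compound at 25 or 50 µM for 24 h, with 0.1% DMSO final. Cells trypsinized, lysed with 1 mM PMSF and sonicated. 25-40 µg protein taken for Western blot, GAPDH as loading control. At least two experiments.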

NBT2 [9] = assay: Induction of GST-mu protein expression in rat NBT2 cells after 24 hrs by Western blot analysis; format: functional, cell-based; in short: as §3
NBT2 [10] = assay: Induction of GST-alpha protein expression in rat NBT2 cells after 24 hrs by Western blot analysis; format: functional, cell-based; in short: as §3
NBT2 [11] = assay: Induction of GST-pi protein expression in rat NBT2 cells at 25 to 50 uM after 24 hrs by Western blot analysis; format: functional, cell-based; in short: as §3
NBT2 [12] = assay: Induction of GCL protein expression in rat NBT2 cells at 25 to 50 uM after 24 hrs by Western blot analysis; format: functional, cell-based; in short: as §3
Rattus norvegicus [13] = assay: Ex vivo induction of NQO1 in Sprague-Dawley rat liver at 7.5 umol/kg/day, po for 10 days measured on day 11 relative to control; format: functional
In short: (§4)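 Organs taken from the same rats used for the bladder study: female Sprague-Dawley, compound at 7.5 µmol/kg/day by gavage or soya oil for 10 days, killed on day 11. GI contents rinsed out under cold water and tissues stored at −80°C. Homogenized in 0.2% Triton X-100 and centrifuged. Supernatant NQO1 activity measured by the Ernster method, expressed as treated/control.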

Rattus norvegicus [14] = assay: Ex vivo induction of NQO1 in Sprague-Dawley rat kidney at 7.5 umol/kg/day, po for 10 days measured on day 11 relative to control; format: functional; in short: as §4
Rattus norvegicus [15] = assay: Ex vivo induction of NQO1 in Sprague-Dawley rat lung at 7.5 umol/kg/day, po for 10 days measured on day 11 relative to control; format: functional; in short: as §4
Rattus norvegicus [16] = assay: Ex vivo induction of NQO1 in Sprague-Dawley rat duodenum at 7.5 umol/kg/day, po for 10 days measured on day 11 relative to control; format: functional; in short: as §4
Rattus norvegicus [17] = assay: Ex vivo induction of NQO1 in Sprague-Dawley rat jejunum at 7.5 umol/kg/day, po for 10 days measured on day 11 relative to control; format: functional; in short: as §4
Rattus norvegicus [18] = assay: Ex vivo induction of NQO1 in Sprague-Dawley rat ileum at 7.5 umol/kg/day, po for 10 days measured on day 11 relative to control; format: functional; in short: as §4
Rattus norvegicus [19] = assay: Ex vivo induction of NQO1 in Sprague-Dawley rat colon at 7.5 umol/kg/day, po for 10 days measured on day 11 relative to control; format: functional; in short: as §4
Rattus norvegicus [20] = assay: Ex vivo induction of NQO1 in Sprague-Dawley rat stomach at 7.5 umol/kg/day, po for 10 days measured on day 11 relative to control; format: functional; in short: as §4
[21] = target: T1, Nuclear factor erythroid 2-related factor 2 (Rattus norvegicus) (UniProt O54968); assay: Induction of Nrf-mediated NQO1 protein expression in wild type rat NBT2 cells at 25 uM after 24 hrs Western blot analysis; format: functional, cell-based
T1 sequence (whole entry): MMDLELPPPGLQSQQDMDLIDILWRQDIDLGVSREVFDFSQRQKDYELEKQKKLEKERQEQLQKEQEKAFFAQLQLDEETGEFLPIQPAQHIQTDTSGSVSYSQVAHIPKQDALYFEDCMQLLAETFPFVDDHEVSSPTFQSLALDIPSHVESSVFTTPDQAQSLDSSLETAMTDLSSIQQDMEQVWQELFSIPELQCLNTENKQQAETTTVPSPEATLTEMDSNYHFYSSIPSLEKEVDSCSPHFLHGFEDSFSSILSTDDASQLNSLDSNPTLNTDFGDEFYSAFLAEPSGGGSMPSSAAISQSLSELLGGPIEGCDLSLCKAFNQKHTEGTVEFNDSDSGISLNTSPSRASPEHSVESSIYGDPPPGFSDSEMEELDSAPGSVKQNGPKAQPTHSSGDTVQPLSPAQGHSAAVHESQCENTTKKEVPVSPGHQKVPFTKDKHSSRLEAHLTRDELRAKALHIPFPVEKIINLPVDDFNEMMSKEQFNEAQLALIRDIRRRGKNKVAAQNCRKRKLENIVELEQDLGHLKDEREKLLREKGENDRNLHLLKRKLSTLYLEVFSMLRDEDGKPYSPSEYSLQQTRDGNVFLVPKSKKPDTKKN
In short: (§5)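 NBT-II cells transfected with Nrf2 stealth RNAi or control RNAi (0.584 nmol per dish, lipofectamine 2000) for 48 h. Then treated with compound at 25 µM or vehicle for 24 h, with 0.1% DMSO final. Lysates analyzed by Western blot for Nrf2, GCL, GST-α, GST-μ and NQO1, with GAPDH as loading control.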

NBT2 [22] = assay: Induction of GCL protein expression in Nrf gene knockout rat NBT2 cells at 25 uM after 24 hrs Western blot analysis; format: functional, cell-based; in short: as §5
NBT2 [23] = assay: Induction of GST-alpha protein expression in Nrf gene knockout rat NBT2 cells at 25 uM after 24 hrs Western blot analysis; format: functional, cell-based; in short: as §5
NBT2 [24] = assay: Induction of GST-mu protein expression in Nrf gene knockout rat NBT2 cells at 25 uM after 24 hrs Western blot analysis; format: functional, cell-based; in short: as §5
NBT2 [25] = assay: Induction of NQO1 protein expression in Nrf gene knockout rat NBT2 cells at 25 uM after 24 hrs Western blot analysis; format: functional, cell-based; in short: as §5
[26] = target: T1, Nuclear factor erythroid 2-related factor 2 (Rattus norvegicus); assay: Induction of Nrf in wild type rat NBT2 cells at 25 uM after 24 hrs Western blot analysis; format: functional, cell-based; in short: as §5
[27] = target: T1, Nuclear factor erythroid 2-related factor 2 (Rattus norvegicus); assay: Induction of Nrf-mediated GCL protein expression in wild type rat NBT2 cells at 25 uM after 24 hrs Western blot analysis; format: functional, cell-based; in short: as §5
[28] = target: T1, Nuclear factor erythroid 2-related factor 2 (Rattus norvegicus); assay: Induction of Nrf-mediated GST-alpha protein expression in wild type rat NBT2 cells at 25 uM after 24 hrs Western blot analysis; format: functional, cell-based; in short: as §5
[29] = target: T1, Nuclear factor erythroid 2-related factor 2 (Rattus norvegicus); assay: Induction of Nrf-mediated GST-mu protein expression in wild type rat NBT2 cells at 25 uM after 24 hrs Western blot analysis; format: functional, cell-based; in short: as §5

pKa [1]: 1.2
SMILES: O=C(O)c1cc(=S)ss1
fold change (FC) (Rattus norvegicus [2]): 1.27 | fold change (FC) (Rattus norvegicus [3]): 1.11

SMILES: Cc1c(S)ssc1=S
fold change (FC) (Rattus norvegicus [2]): 1.29 | fold change (FC) (Rattus norvegicus [3]): 1.08

SMILES: CCOC(=O)C1Cc2ssc(=S)c2C1 (centres undefined)
fold change (FC) (Rattus norvegicus [2]): 1.23 | fold change (FC) (Rattus norvegicus [3]): 1.11

SMILES: S=c1ssc2c1CCCCC2
fold change (FC) (Rattus norvegicus [2]): 1.2 | fold change (FC) (Rattus norvegicus [3]): 1.14

SMILES: CC1CCc2c1ssc2=S (centres undefined)
fold change (FC) (Rattus norvegicus [2]): 1.91 | fold change (FC) (Rattus norvegicus [3]): 1.3

Activity [21]: Active | Activity [26]: Active | Activity [27]: Active | Activity [28]: Active | Activity [29]: Active
SMILES: CCOC(=O)C1CCc2c1ssc2=S (centres undefined)
Activity (Rattus norvegicus [4]): Active | Activity (Rattus norvegicus [5]): Active | Activity (Rattus norvegicus [6]): Active | Activity (Rattus norvegicus [7]): inactive | Activity (NBT2 [8]): Dose-dependent effect | Activity (NBT2 [9]): Dose-dependent effect | Activity (NBT2 [10]): Dose-dependent effect | Activity (NBT2 [11]): inactive | Activity (NBT2 [12]): Active | fold change (FC) (Rattus norvegicus [13]): 1.17 | fold change (FC) (Rattus norvegicus [14]): 1.86 | fold change (FC) (Rattus norvegicus [15]): 1.17 | fold change (FC) (Rattus norvegicus [16]): 1.53 | fold change (FC) (Rattus norvegicus [17]): 1.38 | fold change (FC) (Rattus norvegicus [18]): 1.2 | fold change (FC) (Rattus norvegicus [19]): 1 | fold change (FC) (Rattus norvegicus [2]): 4.47 | fold change (FC) (Rattus norvegicus [3]): 2.29 | fold change (FC) (Rattus norvegicus [20]): 1.93 | Activity (NBT2 [22]): inactive | Activity (NBT2 [23]): inactive | Activity (NBT2 [24]): inactive | Activity (NBT2 [25]): inactive
